Test [1] deals with T1, Amine oxidase [flavin-containing] A (Bos taurus, UniProt P21398).
T1 sequence (P21398 whole entry): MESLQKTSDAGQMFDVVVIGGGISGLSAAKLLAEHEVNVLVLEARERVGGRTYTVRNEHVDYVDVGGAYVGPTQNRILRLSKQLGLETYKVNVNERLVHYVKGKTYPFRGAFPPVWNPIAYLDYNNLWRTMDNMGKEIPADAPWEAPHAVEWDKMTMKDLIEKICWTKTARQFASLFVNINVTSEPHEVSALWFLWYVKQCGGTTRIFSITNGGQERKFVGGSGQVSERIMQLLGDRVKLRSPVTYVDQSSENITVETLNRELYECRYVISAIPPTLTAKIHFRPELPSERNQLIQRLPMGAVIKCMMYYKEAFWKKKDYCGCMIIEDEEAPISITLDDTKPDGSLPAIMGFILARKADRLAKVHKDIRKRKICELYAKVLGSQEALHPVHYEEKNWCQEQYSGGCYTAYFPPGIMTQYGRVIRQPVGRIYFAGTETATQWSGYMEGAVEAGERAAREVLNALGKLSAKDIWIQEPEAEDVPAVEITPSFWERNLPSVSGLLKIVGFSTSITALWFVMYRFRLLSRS
The experiment in a line: Inhibition of bovine brain mitochondria MAOA. The essentials:
(§1)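 Beef brain mitochondria isolated per Basford, 6 mg/mL, in 0.25 M potassium phosphate pH 7.4. Preincubation 30 min at 38 °C with 0.5 µM L-deprenyl (MAO-A) or 0.05 µM clorgyline (MAO-B). Inhibitor in DMSO, […]. Kynuramine at four final levels, 5 µM–0.1 mM, 30 min at 38 °C. Perchloric acid stop, fluorimetric read. Ki from Dixon plots; ≥3 experiments in duplicate.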

Test [2] deals with T2, Amine oxidase [flavin-containing] B (Bos taurus, UniProt P56560).
T2 sequence (P56560 whole entry): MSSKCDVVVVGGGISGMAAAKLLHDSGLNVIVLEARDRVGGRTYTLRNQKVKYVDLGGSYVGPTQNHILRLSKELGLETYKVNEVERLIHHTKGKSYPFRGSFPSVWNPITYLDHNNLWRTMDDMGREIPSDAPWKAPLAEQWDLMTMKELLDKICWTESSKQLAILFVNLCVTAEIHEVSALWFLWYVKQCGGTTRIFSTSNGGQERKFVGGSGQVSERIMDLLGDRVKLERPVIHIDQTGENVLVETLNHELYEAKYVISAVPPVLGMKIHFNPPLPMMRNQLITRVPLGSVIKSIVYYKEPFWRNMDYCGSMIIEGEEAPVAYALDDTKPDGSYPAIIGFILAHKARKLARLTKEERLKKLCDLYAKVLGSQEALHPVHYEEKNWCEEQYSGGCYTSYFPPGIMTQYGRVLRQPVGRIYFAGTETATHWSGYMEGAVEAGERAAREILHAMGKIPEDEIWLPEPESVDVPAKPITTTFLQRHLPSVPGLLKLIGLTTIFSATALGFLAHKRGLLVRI
Nature of the test: Inhibition of bovine brain mitochondria MAOB. The method in brief: as §1

The species named for test [3] is Bos taurus. The experiment in a line: Selectivity index, ratio of Ki for MAOB to Ki for MAOA in bovine brain mitochondria. The method in brief:
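SI computed as Ki(MAO-B)/Ki(MAO-A). Both Ki values are from the fluorimetric kynuramine assay on bovine brain mitochondria, with isoforms isolated by L-deprenyl or clorgyline preincubation. Ki from Dixon plots; means of at least three experiments.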

Test [4] is filed under the species Bos taurus. Nature of the test: Selectivity index, ratio of Ki for MAOA to Ki for MAOB in bovine brain mitochondria.

Structures are written as SMILES.

`NC(=S)N1N=C(c2ccc(F)cc2)CC1c1ccc(Cl)cc1` (stereo unspecified): the Ki in test [1] amounted to 6 nM; in test [2], 1000 nM. For the same compound, the Ratio Ki in test [3] worked out at 166; in test [4], 0.006.

For `Cc1ccc(C2=NN(C(N)=S)[C@H](c3ccc(Cl)cc3)C2)cc1`, the Ki in test [1] is 50 nM; in test [2] it was 1 nM. The Ratio Ki in test [3] was found to be 0.02; in test [4] it was 50.

For the compound `Cc1ccc(C2=NN(C(N)=S)C(c3ccc(Cl)cc3)C2)cc1` (stereo unspecified), the inhibitory constant (Ki) in test [1] was found to be 31 nM; in test [2], 1.5 nM. The Ratio Ki in test [3] was 0.05; in test [4], 20.7.

`NC(=S)N1N=C(c2cccs2)CC1c1cccs1` (stereo unspecified): the Ki in test [1] came to 27 nM; in test [2], 50 nM. Further, the values for the Ratio Ki in test [3] and in test [4] were 1.85 and 0.54, respectively.

In the case of `NC(=S)N1N=C(c2ccc(F)cc2)C[C@H]1c1ccc(Cl)cc1`, the Ki in test [1] is 5 nM; in test [2] it was 2400 nM. Further, the values for the Ratio Ki in test [3] and in test [4] were 480 and 0.002, respectively.

For the compound `Cc1ccc(C2CC(c3ccc(F)cc3)=NN2C(N)=S)cc1` (stereo unspecified), the values for the Ki in test [1] and in test [2] were 7 nM and 50 nM, respectively. Further, the Ratio Ki in test [3] was 7.1; in test [4] it was 0.14.

For the compound `Cc1ccc(C2CC(c3cccs3)=NN2C(N)=S)cc1` (stereo unspecified), the inhibitory constant (Ki) came out at 50 nM in test [1] and 10 nM in test [2]. Further, the Ratio Ki in test [3] is 0.2; in test [4] it was 5.

As to `NC(=S)N1N=C(c2ccc(F)cc2)CC1c1ccco1` (stereo unspecified), the inhibition constant (Ki) in test [1] came to 8 nM; in test [2] it was 370 nM. Also, the Ratio Ki in test [3] was 46.2; in test [4] it was 0.021.

On to `NC(=S)N1N=C(c2cccs2)CC1c1ccco1` (stereo unspecified), for which the Ki in test [1] turned out to be 50 nM; in test [2] it was 20 nM. The Ratio Ki was 0.4 in test [3] and 2.5 in test [4].

`Cc1ccc(C2=NN(C(N)=S)[C@@H](c3ccc(Cl)cc3)C2)cc1`: the inhibition constant (Ki) came to 13 nM in test [1] and 2.7 nM in test [2]. Besides, the figures for the Ratio Ki in test [3] and in test [4] were 0.2 and 4.8, respectively.

With `NC(=S)N1N=C(c2ccc(F)cc2)C[C@@H]1c1ccc(Cl)cc1`, the inhibition constant (Ki) in test [1] was determined as 12 nM; in test [2] it was 1400 nM. Also, the values for the Ratio Ki in test [3] and in test [4] were 116 and 0.008, respectively.

For the compound `Cc1ccc(C2=NN(C(N)=S)C(c3ccc(C)cc3)C2)cc1` (stereo unspecified), the values for the Ki in test [1] and in test [2] were 6 nM and 10 nM, respectively. The Ratio Ki was determined as 1.6 in test [3] and 0.6 in test [4].

With `Cc1ccc(C2=NN(C(N)=S)C(c3ccco3)C2)cc1` (stereo unspecified), the inhibition constant Ki in test [1] is 4 nM; in test [2], 170 nM. In addition, the Ratio Ki worked out at 42.5 in test [3] and 0.02 in test [4].

As to `NC(=S)N1N=C(c2cccs2)CC1c1ccc(Cl)cc1` (stereo unspecified), the Ki was found to be 41 nM in test [1] and 6 nM in test [2]. The Ratio Ki amounted to 0.14 in test [3] and 6.8 in test [4].

The values are drawn from ChEMBL document CHEMBL1139465, “Synthesis, molecular modeling studies, and selective inhibitory activity against monoamine oxidase of 1-thiocarbamoyl-3,5-diaryl-4,5-dihydro-(1H)- pyrazole derivatives” (J Med Chem, 2005).
